In ChEMBL document CHEMBL1142436, “Design and synthesis of 4-substituted indolo[3,2-e][1,2,3]triazolo[1,5-a]pyrimidine derivatives with antitumor activity” (2008):

Assays:
Assay type in all cases: functional
NCI-H460 = experiment: Growth inhibition of human NCI-H460 cells after 48 hrs; conditions: NCI-H460, 48 h
Procedure, shortened: (§1)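 NCI ~60-line screen. Cells were grown in RPMI 1640 with 5% FBS and 2 mM L-glutamine and plated at 5000–40000 cells/well. After a 24 h preincubation, five drug concentrations from DMSO stocks were added for 48 h at 37 °C. Cells were TCA-fixed, stained with SRB and read at 515 nm. GI50 was taken from time-zero and control absorbances and reported as pGI50.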

HCT-116 = experiment: Growth inhibition of human HCT116 cells after 48 hrs; conditions: HCT-116, 48 h; procedure, shortened: as §1
KM12 = experiment: Growth inhibition of human KM12 cells after 48 hrs; conditions: KM12, 48 h; procedure, shortened: as §1
NCI-H322M = experiment: Growth inhibition of human NCI-H322M cells after 48 hrs; procedure, shortened: as §1
SF-268 = experiment: Growth inhibition of human SF268 cells after 48 hrs; conditions: SF-268, 48 h; procedure, shortened: as §1
NCI/ADR-RES = experiment: Growth inhibition of human NCI/ADR-RES cells after 48 hrs; procedure, shortened: as §1
HT-29 = experiment: Growth inhibition of human HT29 cells after 48 hrs; conditions: HT-29, 48 h; procedure, shortened: as §1
COLO 205 = experiment: Growth inhibition of human COLO205 cells after 48 hrs; conditions: COLO 205, 48 h; procedure, shortened: as §1
MOLT-4 = experiment: Growth inhibition of human MOLT4 cells after 48 hrs; conditions: MOLT-4, 48 h; procedure, shortened: as §1
RXF 393 = experiment: Growth inhibition of human RXF393 cells after 48 hrs; conditions: RXF 393, 48 h; procedure, shortened: as §1
UACC-257 = experiment: Growth inhibition of human UACC257 cells after 48 hrs; conditions: UACC-257, 48 h
Procedure, shortened: (§2)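 NCI 60-line screen: cells in RPMI 1640 with 5% FBS and 2 mM L-glutamine, plated at 5000–40000 cells/well, grown 24 h (37 °C, 5% CO₂), then exposed to five 10-fold or ½-log dilutions (DMSO stock) for 48 h. Fixed with TCA (final 10% for adherent cells, 16% for suspension cells), then SRB stained with absorbance at 515 nm. GI50 from percentage growth relative to time-zero and control wells.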

SF-539 = experiment: Growth inhibition of human SF539 cells after 48 hrs; conditions: SF-539, 48 h; procedure, shortened: as §1
UO-31 = experiment: Growth inhibition of human UO31 cells after 48 hrs; conditions: UO-31, 48 h; procedure, shortened: as §2
PC-3 = experiment: Growth inhibition of human PC3 cells after 48 hrs; conditions: PC-3, 48 h; procedure, shortened: as §1
NCI-H226 = experiment: Growth inhibition of human NCI-H226 cells after 48 hrs; conditions: NCI-H226, 48 h; procedure, shortened: as §1
A549 = experiment: Growth inhibition of human A549 cells after 48 hrs; conditions: A549, 48 h; procedure, shortened: as §1
HOP-62 = experiment: Growth inhibition of human HOP62 cells after 48 hrs; conditions: HOP-62, 48 h; procedure, shortened: as §1
ACHN = experiment: Growth inhibition of human ACHN cells after 48 hrs; procedure, shortened: as §1
EKVX = experiment: Growth inhibition of human EKVX cells after 48 hrs; procedure, shortened: as §1
UACC-62 = experiment: Growth inhibition of human UACC62 cells after 48 hrs; conditions: UACC-62, 48 h; procedure, shortened: as §2
SK-MEL-2 = experiment: Growth inhibition of human SK-MEL2 cells after 48 hrs; conditions: SK-MEL-2, 48 h; procedure, shortened: as §1
[1] = Growth inhibition of human HS578T cells after 48 hrs; conditions: Hs-578T; procedure, shortened: as §1
SK-MEL-5 = experiment: Growth inhibition of human SK-MEL5 cells after 48 hrs; conditions: SK-MEL-5, 48 h; procedure, shortened: as §1
SK-MEL-28 = experiment: Growth inhibition of human SK-MEL28 cells after 48 hrs; conditions: SK-MEL-28, 48 h; procedure, shortened: as §1
SNB-19 = experiment: Growth inhibition of human SNB19 cells after 48 hrs; conditions: SNB-19, 48 h; procedure, shortened: as §2
CCRF-CEM = experiment: Growth inhibition of human CCRF-CEM cells after 48 hrs; procedure, shortened: as §1
TK-10 = experiment: Growth inhibition of human TK10 cells after 48 hrs; conditions: TK-10, 48 h; procedure, shortened: as §2
OVCAR-8 = experiment: Growth inhibition of human OVCAR8 cells after 48 hrs; conditions: OVCAR-8, 48 h; procedure, shortened: as §1
HOP-92 = experiment: Growth inhibition of human HOP92 cells after 48 hrs; conditions: HOP-92, 48 h; procedure, shortened: as §1
RPMI-8226 = experiment: Growth inhibition of human RPMI8226 cells after 48 hrs; conditions: RPMI-8226, 48 h; procedure, shortened: as §1
SF-295 = experiment: Growth inhibition of human SF295 cells after 48 hrs; conditions: SF-295, 48 h; procedure, shortened: as §1
786-0 = experiment: Growth inhibition of human 786-0 cells after 48 hrs; conditions: 786-0, 48 h; procedure, shortened: as §1
SN12C = experiment: Growth inhibition of human SN12C cells after 48 hrs; procedure, shortened: as §2

## CCCCN(CCCC)CCCn1c(=O)c2c3ccccc3n(C)c2n2nnc(-c3ccccc3)c12
NCI-H460
  GI50: 40.7 µM
NCI-H460; read-out: pTGI (converted)
  TGI: > 100 µM
HCT-116
  GI50: 18.6 µM
HCT-116; read-out: pTGI (converted)
  TGI: > 100 µM
KM12
  GI50: 33.9 µM
KM12; read-out: pTGI (converted)
  TGI: > 100 µM
NCI-H322M
  GI50: 28.8 µM
NCI-H322M; read-out: pTGI (converted)
  TGI: > 100 µM
SF-268
  GI50: > 100 µM
SF-268; read-out: pTGI (converted)
  TGI: > 100 µM
NCI/ADR-RES
  GI50: 14.1 µM
NCI/ADR-RES; read-out: pTGI (converted)
  TGI: 67.6 µM
HT-29
  GI50: 7.76 µM
HT-29; read-out: pTGI (converted)
  TGI: 36.3 µM
COLO 205
  GI50: 5.01 µM
COLO 205; read-out: pTGI (converted)
  TGI: 63.1 µM
MOLT-4
  GI50: 13.8 µM
MOLT-4; read-out: pTGI (converted)
  TGI: > 100 µM
RXF 393
  GI50: 14.1 µM
RXF 393; read-out: pTGI (converted)
  TGI: 42.7 µM
UACC-257
  GI50: 28.8 µM
UACC-257; read-out: pTGI (converted)
  TGI: 83.2 µM
SF-539
  GI50: 66.1 µM
SF-539; read-out: pTGI (converted)
  TGI: > 100 µM
UO-31
  GI50: 6.03 µM
UO-31; read-out: pTGI (converted)
  TGI: 46.8 µM
PC-3
  GI50: 18.2 µM
PC-3; read-out: pTGI (converted)
  TGI: 47.9 µM
NCI-H226
  GI50: 57.5 µM
NCI-H226; read-out: pTGI
  TGI: > 100 µM
A549
  GI50: 43.7 µM
A549; read-out: pTGI (converted)
  TGI: > 100 µM
HOP-62
  GI50: 30.9 µM
HOP-62; read-out: pTGI (converted)
  TGI: > 100 µM
ACHN
  GI50: 34.7 µM
ACHN; read-out: pTGI (converted)
  TGI: > 100 µM
EKVX
  GI50: 56.2 µM
EKVX; read-out: pTGI (converted)
  TGI: > 100 µM
UACC-62
  GI50: 22.4 µM
UACC-62; read-out: pTGI (converted)
  TGI: 85.1 µM
SK-MEL-2
  GI50: > 100 µM
SK-MEL-2; read-out: pTGI (converted)
  TGI: > 100 µM
[1]
  GI50: 38.9 µM
[1]; read-out: pTGI (converted)
  TGI: > 100 µM
SK-MEL-5
  GI50: 31.6 µM
SK-MEL-5; read-out: pTGI (converted)
  TGI: > 100 µM
SK-MEL-28
  GI50: > 100 µM
SK-MEL-28; read-out: pTGI (converted)
  TGI: > 100 µM
SNB-19
  GI50: > 100 µM
SNB-19; read-out: pTGI (converted)
  TGI: > 100 µM
CCRF-CEM
  GI50: 4.17 µM
CCRF-CEM; read-out: pTGI (converted)
  TGI: 91.2 µM
TK-10
  GI50: 1.91 µM
TK-10; read-out: pTGI (converted)
  TGI: 22.4 µM
OVCAR-8
  GI50: 39.8 µM
OVCAR-8; read-out: pTGI (converted)
  TGI: > 100 µM
HOP-92
  GI50: 18.6 µM
HOP-92; read-out: pTGI (converted)
  TGI: 44.7 µM
RPMI-8226
  GI50: 6.03 µM
RPMI-8226; read-out: pTGI (converted)
  TGI: 49 µM
SF-295
  GI50: 31.6 µM
SF-295; read-out: pTGI (converted)
  TGI: > 100 µM
786-0
  GI50: 38.9 µM
786-0; read-out: pTGI (converted)
  TGI: > 100 µM
SN12C
  GI50: 19.5 µM
SN12C; read-out: pTGI (converted)
  TGI: 95.5 µM
